High-throughput results deposited in PubChem BioAssay by several laboratories.
Most compounds without a hit are left out; they make up all but 6.4% or so of the library.
Ecoli tolC – E. coli tolC mutant growth inhibition; E. coli BW25113 tolC mutant growth, OD615; growth inhibition, % at 10 µM (by protocol); 2.2% of 65,000 active; AID 573;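 active = growth inhibition at or above a cutoff equal to the mean over every tested compound plus 3 SD, cut at about 60% in these data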;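 also: growth measured after 20 h incubation at 37 °C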
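Material: E. coli BW25113 ΔtolC::kan, tolC deletion mutant strain. Measure: percent growth inhibition. Schedule: 37 °C, 20 h exposure. Doses: single-point testing at 10 µM. Signal: A615 absorbance measurement. Buffer or medium: kanamycin-containing LB broth (50 µg/mL).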
H69AR growth 86K – blocks growth of human H69AR lung tumor cells; H69AR lung tumor viability, ATP luminescence, 72 h; hits give low values; viability, % at 10 µM; 6% of 85,000 active; AID 598;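 active = viability at or below 40%; inactive = viability above 40%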;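 also: multidrug resistant small cell line overexpressing MRP-1 efflux transporter; 100% = mean luminescence of untreated control wells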
Ecoli WT expand – E. coli BW25113 growth inhibition, expanded screen. OD600 absorbance. growth inhibition, % at 100 µM. 0.15% of 98,000 active. AID 710;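 active = growth inhibition above about 50% at one test dose, limit read from the data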;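 also: growth measured after 20 h incubation at 37 °C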
HUVEC inhibit – blocks proliferation of human endothelial cells; AID 648; HUVEC proliferation, CellTiter-Glo luminescence, 72 h; hits give low values; 1.1% of 86,000 active; viability, % at 10 µM (by protocol);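 active = viability at or below 30%; inactive = viability above 30%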;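 also: 100% = median luminescence of DMSO-only cell control wells on each plate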
Jurkat tox 60K – cytotoxicity toward Jurkat cells; inhibition, % at 4 µM; 1.2% of 56,000 active; Jurkat E6.1 viability, ATP luminescence, 48 h;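 active = inhibition above the mean inhibition of all tested compounds plus 3 SD, cut at about 28% in these data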
Fibroblast inh – blocks proliferation of human lung fibroblasts; LL 47 human lung fibroblast viability, ATP luminescence; hits give low values; viability, % at 10 µM; 1.1% of 85,000 active; AID 719;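 active = viability at or below 50% in the single dose screen; inactive = viability above 50%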;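 also: compound exposure lasted 72 h before the ATP readout; 100% = median luminescence of untreated cell-only wells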
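Material: human lung fibroblast line LL 47, low passage; Evaluation: viability percentage against median untreated-cell control; Buffer or medium: 15% FBS in IMEM; Incubation: 72 h compound exposure at 37 °C after overnight plating; Dosing: 0.1% DMSO in all compound wells; Measured by: CellTiter-Glo luminescence.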
Starred values were filed as active, the others as inactive.

What do the screens show for `COc1ccccc1CC(=O)Nc1ccc(-c2noc(COc3ccc(Br)cc3)n2)cc1`?
H69AR growth 86K: 19.3*; Ecoli WT expand: -7.0; HUVEC inhibit: 85.9; Fibroblast inh: 83.1

How did CN(C)Cc1nc2c(c(=O)[nH]1)C1(CCCCC1)Cc1ccccc1-2 do in these assays?
Ecoli tolC: 61.8*; H69AR growth 86K: 7.2*; Ecoli WT expand: 3.0; HUVEC inhibit: 82.7; Jurkat tox 60K: 6.7; Fibroblast inh: 72.8

What do the screens show for `CC1CC(C)CN(C(=O)CSc2nnc(-c3ccc(F)cc3)o2)C1` (configuration not stated)?
Ecoli tolC: 1.3; H69AR growth 86K: 100.2; Ecoli WT expand: 5.0; HUVEC inhibit: 101.7; Jurkat tox 60K: -2.4; Fibroblast inh: 97.2

Results for O=C1c2cnccc2CN1Cc1ccccc1 ?
H69AR growth 86K: 87.2; Ecoli WT expand: 2.0; HUVEC inhibit: 93.5; Fibroblast inh: 104.9

How did CCn1c(SCC(=O)Nc2ccc3c(c2)oc2ccccc23)nnc1-c1ccc(N)cc1 do in these assays?
H69AR growth 86K: 61.0; Ecoli WT expand: -5.0; HUVEC inhibit: 31.3; Fibroblast inh: 94.8

What do the screens show for `Cn1c(=O)n(Cc2ccc(F)cc2)c(=O)c2c1nc1n2CCCN1Cc1ccccc1`?
Ecoli tolC: 13.0; H69AR growth 86K: 37.8*; Ecoli WT expand: -8.0; HUVEC inhibit: 94.1; Jurkat tox 60K: 2.2; Fibroblast inh: 84.6

Results for COc1ccc(/C=N/n2c(SC)nnc2-c2ccccc2)c(OC)c1OC ?
Ecoli tolC: 21.8; H69AR growth 86K: 30.2*; Ecoli WT expand: 1.0; HUVEC inhibit: 43.4; Jurkat tox 60K: 67.6*; Fibroblast inh: 60.4

How did Cn1c(NCc2ccccc2)nc2c1c(=O)n(Cc1ccccc1)c(=O)n2C do in these assays?
Ecoli tolC: 8.6; H69AR growth 86K: 81.1; Ecoli WT expand: 6.0; HUVEC inhibit: 86.3; Fibroblast inh: 84.8

How did Cc1ccc(CSc2nnc(-c3ccco3)o2)cc1 do in these assays?
H69AR growth 86K: 109.0; Ecoli WT expand: 15.0; HUVEC inhibit: 117.3; Fibroblast inh: 101.0

What do the screens show for `CCOC(=O)c1c(C)n(C)c2cc(Br)c(C)cc12`?
H69AR growth 86K: 97.2; Ecoli WT expand: 0.0; HUVEC inhibit: 98.4; Fibroblast inh: 99.2

What do the screens show for `CCOC(=O)c1cc(NC(=O)CSCCO)ccc1Cl`?
Ecoli tolC: 3.2; H69AR growth 86K: 15.3*; Ecoli WT expand: 2.0; HUVEC inhibit: 105.4; Jurkat tox 60K: 9.2; Fibroblast inh: 97.5

Results for Brc1cccc(CN2CCCCCCC2)c1 ?
H69AR growth 86K: 96.9; Ecoli WT expand: -4.0; HUVEC inhibit: 99.2; Fibroblast inh: 103.9

What do the screens show for `CC(=O)CS(=O)(=O)c1ccc(Oc2ccc(S(=O)(=O)CC(C)=O)cc2)cc1`?
H69AR growth 86K: 85.6; HUVEC inhibit: 103.8; Fibroblast inh: 99.2

Results for Cc1ccccc1NS(=O)(=O)c1ccc(N2CCCC2=O)cc1 ?
H69AR growth 86K: 25.8*; Ecoli WT expand: 4.0; HUVEC inhibit: 63.4; Fibroblast inh: 49.0*

What do the screens show for `CCN(CC)S(=O)(=O)c1cc([N+](=O)[O-])ccc1NNC(=O)Nc1ccc(Cl)c(Cl)c1`?
H69AR growth 86K: 2.9*; Ecoli WT expand: -6.0; HUVEC inhibit: 40.5; Fibroblast inh: 42.8*

How did CCCCC(CCCC)=N/N=C/c1c(O)n(CC)c2cc(C3=NNC(=O)CC3)ccc12 do in these assays?
H69AR growth 86K: 33.3*; HUVEC inhibit: 100.3; Fibroblast inh: 78.0

Results for CCCN1C(=O)C(Cc2nc3ccccc3c(=O)n2C)c2ccccc21 (configuration not stated) ?
H69AR growth 86K: 33.4*; Ecoli WT expand: 8.0; HUVEC inhibit: 93.5; Fibroblast inh: 102.6

What do the screens show for `O=C(NCCN1CCOCC1)NC1(C(F)(F)F)Oc2ccc(Cl)cc2O1` (configuration not stated)?
Ecoli tolC: -6.8; Jurkat tox 60K: 79.6*

What do the screens show for `CSc1cccc(-n2cc(-c3ccc4c(c3)OCO4)[nH]c2=O)c1`?
Ecoli tolC: 16.5; H69AR growth 86K: 25.1*; Ecoli WT expand: -9.0; HUVEC inhibit: 52.4; Fibroblast inh: 70.0

Results for C(=N\c1nc2ccccc2n1Cc1ccccc1)/c1cccs1 ?
Ecoli tolC: 17.7; H69AR growth 86K: 98.9; Ecoli WT expand: 34.0; HUVEC inhibit: 107.5; Jurkat tox 60K: 3.6; Fibroblast inh: 86.0

How did Cc1ccc(-c2nnc(-c3ccc(NC(=O)c4ccco4)cc3)o2)cc1 do in these assays?
Ecoli tolC: 14.6; H69AR growth 86K: 36.6*; Ecoli WT expand: -20.0; HUVEC inhibit: 74.1; Jurkat tox 60K: -3.5; Fibroblast inh: 61.3

How did CCOC(=O)COc1ccc2nsnc2c1Cl do in these assays?
Ecoli tolC: -9.4; H69AR growth 86K: 84.4; Ecoli WT expand: 12.0; HUVEC inhibit: 99.4; Jurkat tox 60K: 8.6; Fibroblast inh: 115.3

How did CC1CCCc2sc3nc(N4CCN(CCO)CC4)n4ncnc4c3c21 (configuration not stated) do in these assays?
Ecoli tolC: 12.0; H69AR growth 86K: 14.7*; Ecoli WT expand: 10.0; HUVEC inhibit: 93.5; Jurkat tox 60K: 11.5; Fibroblast inh: 92.6

Results for COc1ccccc1/C=N/n1c(C)nnc1-n1nc(C)cc1C ?
H69AR growth 86K: 94.2; Ecoli WT expand: -6.0; HUVEC inhibit: 100.7; Fibroblast inh: 105.7

What do the screens show for `CC(C)Oc1ccc(C(=O)Nc2ccc(NC(=O)c3ccco3)c(Cl)c2)cc1`?
H69AR growth 86K: 88.0; Ecoli WT expand: -1.0; HUVEC inhibit: 105.0; Fibroblast inh: 101.7

Results for O=c1[nH]c(NCCCO)nc2c1C1(CCCC1)Cc1ccccc1-2 ?
Ecoli tolC: 65.4*; H69AR growth 86K: 92.2; Ecoli WT expand: 20.0; HUVEC inhibit: 86.5; Jurkat tox 60K: 3.4; Fibroblast inh: 98.0

Results for CCOC(=O)Nc1ccc2c(c1)N(C(=O)OC)c1ccccc1CC2 ?
Ecoli tolC: 28.4; Ecoli WT expand: 5.0; Jurkat tox 60K: 65.9*

How did COC(=O)c1cc(NC(=O)CC2NC3CCCCC3NC2=O)cc(C(=O)OC)c1 (configuration not stated) do in these assays?
H69AR growth 86K: 95.9; Ecoli WT expand: -3.0; HUVEC inhibit: 104.7; Fibroblast inh: 105.3

Results for O=C(c1cc(-c2ccncc2)nc2ccc(Br)cc12)N1CCN(c2ccccn2)CC1 ?
Ecoli tolC: 22.7; H69AR growth 86K: 21.9*; Ecoli WT expand: -11.0; HUVEC inhibit: 56.6; Jurkat tox 60K: 4.2; Fibroblast inh: 93.6

Results for O=C(Cn1cnc2c(cnn2-c2ccc(F)cc2)c1=O)NCc1ccco1 ?
Ecoli tolC: -19.1; Ecoli WT expand: -8.0; Jurkat tox 60K: 55.1*

How did CCCc1nc(SC2CCCC2)c2c(=O)n(C)c(=O)n(C)c2n1 do in these assays?
Ecoli tolC: 84.0*; H69AR growth 86K: 88.4; Ecoli WT expand: -2.0; HUVEC inhibit: 66.5; Jurkat tox 60K: -3.4; Fibroblast inh: 90.3
